How the values were obtained:
[1] = Stability of oncrasins in rat plasma; format: in vitro ADME; settings: for Stability after 2 h at room temperature: bench-top, 2 h (data not shown); for Three freeze-thaw cycles stability, percent of nominal concentration: freeze −80°C / thaw RT; for Three freeze-thaw cycles stability, percent of nominal concentration / Long term -80°C (14 days) stability, percent of nominal concentration / Short-term (1h) stability, percent of nominal concentration: n=3, mean ± SD; for Short-term (1h) stability, percent of nominal concentration: room temperature bench-top 1 h
Procedure, shortened: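 Blank rat plasma was spiked at low and high QC levels, three replicates per level, then measured by LC-MS/MS against freshly prepared samples at the same concentrations. Results are percent of nominal. Short-term bench-top: room temperature for 1, 2 and 3 h. Freeze-thaw: three cycles of −80°C freezing and room-temperature thawing. Long-term: 14 days of storage.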

[2] = Stability of processed sample; format: in vitro ADME, rat; settings: plasma extracts; for Deviation from nominal concentration after 24 h in the auto-sampler: 24 h at 15°C (data not shown); for Auto-sampler at 15°C (1h) stability, percent of nominal concentration: n=3, mean ± SD
Procedure, shortened: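 Spiked rat plasma (50 μL) was mixed with 100 μL acetonitrile internal-standard working solution (125 ng/mL) and centrifuged at 20,800 x g for 5 min at 4°C. The supernatant extracts were held in the auto-sampler at 15°C for 1 h and 24 h. They were then compared with freshly obtained extracts at low and high QC levels in triplicate, by LC-MS/MS.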

[3] = Pharmacokinetic study in rats after intravenous oncrasin-266 formulation; format: in vivo, Sprague-Dawley rats; settings: mean ± SD, n=5; for AUC / Cmax: rat plasma; for Cl / Vd / t1/2: rat
Procedure, shortened: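 Male adult Sprague-Dawley rats received the prodrug formulation IV through a jugular vein cannula at 10, 25 or 50 mg/kg (n=5 per dose). Blood (200 μL) was drawn predose and at 0.0167 to 48 h into heparinized tubes. Plasma was spun at 20,800 x g for 3 min and kept at −80°C. Urine was collected over 0–24 h. Analytes were quantified by validated LC-MS/MS. Each rat's profile was analysed noncompartmentally.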

[4] = analyte after I.V. oncrasin-266 formulation 10 mg/kg
[5] = analyte after I.V. oncrasin-266 formulation 25 mg/kg
[6] = analyte after I.V. oncrasin-266 formulation 50 mg/kg

Row | Compound | Stability after 2 h at room temperature [1] | Deviation from nominal concentration after 24 h in the auto-sampler [2] | AUC [3, 4] | Cmax [3, 4] | AUC [3, 5] | Cmax [3, 5] | AUC [3, 6] | Cmax [3, 6] | Cl [3, 4] | Vd [3, 4] | t1/2 [3, 4] | Cl [3, 5] | Vd [3, 5] | t1/2 [3, 5] | Cl [3, 6] | Vd [3, 6] | t1/2 [3, 6] | other results
1 | OCc1cn(Cc2cccc(Cl)c2)c2ccccc12 [Oncrasin-72] | remained stable | ≤ 15% | 2220 ± 330 ng·h/mL | 15550 ± 5330 ng/mL | 7150 ± 1960 ng·h/mL | 52440 ± 16750 ng/mL | 23700 ± 7950 ng·h/mL | 54790 ± 30600 ng/mL | 4.56 ± 0.7 L/kg | 45.06 ± 16.70 L/kg | 7.01 ± 2.81 h | 3.62 ± 0.77 L/kg | 42.55 ± 24.3 L/kg | 7.74 ± 3.95 h | 2.30 ± 0.74 L/kg | 27.78 ± 10.36 L/kg | 8.28 ± 1.34 h | Three freeze-thaw cycles stability, percent of nominal concentration ([1]; nominal 2 ng/mL): 97.53 ± 5.94%; Three freeze-thaw cycles stability, percent of nominal concentration ([1]; nominal 200 ng/mL): 101.23 ± 10.03%; Long term -80°C (14 days) stability, percent of nominal concentration ([1]; nominal 2 ng/mL): 95.02 ± 8.54%; Long term -80°C (14 days) stability, percent of nominal concentration ([1]; nominal 200 ng/mL): 89.14 ± 0.49%; Short-term (1h) stability, percent of nominal concentration ([1]; nominal 2 ng/mL): 94.87 ± 5.31%; Short-term (1h) stability, percent of nominal concentration ([1]; nominal 200 ng/mL): 110.55 ± 3.0%; Auto-sampler at 15°C (1h) stability, percent of nominal concentration ([2]; nominal 2 ng/mL): 94.90 ± 2.54%; Auto-sampler at 15°C (1h) stability, percent of nominal concentration ([2]; nominal 200 ng/mL): 98.05 ± 6.15%
2 | O=Cc1cn(Cc2cccc(Cl)c2)c2ccccc12 [NSC-741908] | remained stable | ≤ 15% | 500 ± 420 ng·h/mL | 1560 ± 1550 ng/mL | 110 ± 30 ng·h/mL | 330 ± 120 ng/mL | 680 ± 420 ng·h/mL | 2140 ± 1730 ng/mL | 75.73 ± 86.14 L/kg | 47.04 ± 33.52 L/kg | 1.19 ± 0.93 h | 254.62 ± 108.12 L/kg | 443.15 ± 71.91 L/kg | 1.31 ± 0.39 h | 103.60 ± 67.32 L/kg | 137.64 ± 33.49 L/kg | 1.16 ± 0.52 h | Three freeze-thaw cycles stability, percent of nominal concentration ([1]; nominal 1 ng/mL): 110.20 ± 6.79%; Three freeze-thaw cycles stability, percent of nominal concentration ([1]; nominal 100 ng/mL): 95.15 ± 4.53%; Long term -80°C (14 days) stability, percent of nominal concentration ([1]; nominal 1 ng/mL): 112.67 ± 2.45%; Long term -80°C (14 days) stability, percent of nominal concentration ([1]; nominal 100 ng/mL): 93.46 ± 5.62%; Short-term (1h) stability, percent of nominal concentration ([1]; nominal 1 ng/mL): 101.00 ± 12.58%; Short-term (1h) stability, percent of nominal concentration ([1]; nominal 100 ng/mL): 99.21 ± 5.62%; Auto-sampler at 15°C (1h) stability, percent of nominal concentration ([2]; nominal 1 ng/mL): 113.44 ± 6.90%; Auto-sampler at 15°C (1h) stability, percent of nominal concentration ([2]; nominal 100 ng/mL): 100.25 ± 2.67%

Reference: paper PMC5045800 (Journal of chromatography. B, Analytical technologies in …, 2016)
